Measured values as given in ChEMBL document CHEMBL1944556, “Natural Product Based 6-Hydroxy-2,3,4,6-tetrahydropyrrolo[1,2-a]pyrimidinium Scaffold as A New Antifungal Template” (ACS Med Chem Lett, 2011).
Values after ≈ are worked out from the molar mass of the structure shown. Active and inactive are the calls of the source. The calls are words filed in the database; no cut-off is given here.

What was measured:
[1] = tested on: Cryptococcus neoformans; assay: Antifungal activity against Cryptococcus neoformans ATCC 90113; format: functional
In short: (§1)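 Read-outs were MIC and MFC, in μg/mL. MFC is the lowest concentration that kills the fungus.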

[2] = tested on: Candida albicans; assay: Antifungal activity against Candida albicans ATCC 90028; format: functional; in short: as §1
[3] = tested on: Aspergillus fumigatus; assay: Antifungal activity against Aspergillus fumigatus ATCC 90906; format: functional; in short: as §1
[4] = Selectivity index of IC50 for african green monkey Vero cells to MFC for Cryptococcus neoformans ATCC 90113; format: toxicity, cell-based; conditions: read-out: Selectivity Index
In short: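 The index is the Vero cell cytotoxicity IC50 divided by the MFC against C. neoformans.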

[5] = tested on: Vero; assay: Cytotoxicity against african green monkey Vero cells; format: cell-based; conditions: Chlorocebus sabaeus
[6] = tested on: Aspergillus fumigatus; assay: Antifungal activity against Aspergillus fumigatus ATCC 13073; format: functional
In short: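 Panel of 23 fungal strains assayed by the group's previously published protocol. Read-outs in μg/mL are the MIC and the MFC, the lowest concentration that kills the fungus. The highest concentration tested was 160 μg/mL, or 5 μg/mL for some agents.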

[7] = tested on: Candida albicans; assay: Antifungal activity against fluconazole-resistant Candida albicans isolate 17 isolated from AIDS patient; format: functional
[8] = tested on: Cryptococcus bacillisporus; assay: Antifungal activity against fluconazole-resistant Cryptococcus gattii ATCC 32609; format: functional
[9] = tested on: Cryptococcus neoformans; assay: Antifungal activity against Cryptococcus neoformans ATCC 66031; format: functional
[10] = tested on: Aspergillus flavus; assay: Antifungal activity against Aspergillus flavus ATCC 204304; format: functional
In short: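 Panel of 23 fungal strains assayed by the group's previously published protocol. Read-outs in μg/mL are the MIC and the MFC, the lowest concentration that kills the fungus.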

[11] = tested on: Candida albicans; assay: Antifungal activity against amphotericin-B-resistant Candida albicans ATCC 200955; format: functional
[12] = tested on: Aspergillus niger; assay: Antifungal activity against Aspergillus niger ATCC 16404 at 5 ug/ml; format: functional, organism-based
[13] = tested on: Candida albicans; assay: Antifungal activity against Candida albicans ATCC 14053; format: functional; in short: as §1
[14] = tested on: Candida albicans; assay: Antifungal activity against fluconazole-resistant Candida albicans isolate 1 isolated from AIDS patient; format: functional
[15] = tested on: Aspergillus fumigatus; assay: Antifungal activity against Aspergillus fumigatus ATCC 204305; format: functional
[16] = tested on: Candida albicans; assay: Antifungal activity against Candida albicans ATCC 32354; format: functional
[17] = tested on: Cryptococcus neoformans; assay: Antifungal activity against Cryptococcus neoformans ATCC 90113 at 20 ug/ml; format: functional, organism-based
[18] = tested on: Aspergillus fumigatus; assay: Antifungal activity against Aspergillus fumigatus ATCC 90906 at 20 ug/ml; format: functional, organism-based
[19] = tested on: Candida albicans; assay: Antifungal activity against Candida albicans ATCC 90028 at 20 ug/ml; format: functional, organism-based
[20] = tested on: Nakaseomyces glabratus; assay: Antifungal activity against intrinsically fluconazole-resistant Candida glabrata ATCC 90030 at 160 ug/ml; format: functional, organism-based
[21] = tested on: Candida tropicalis; assay: Antifungal activity against Candida tropicalis ATCC 750; format: functional
[22] = tested on: Candida albicans; assay: Antifungal activity against Candida albicans ATCC 90028 at 160 ug/ml; format: functional, organism-based
[23] = tested on: Pichia kudriavzevii; assay: Antifungal activity against intrinsically fluconazole-resistant Candida krusei ATCC 6258; format: functional
[24] = tested on: Aspergillus niger; assay: Antifungal activity against Aspergillus niger ATCC 16404 at 160 ug/ml; format: functional, organism-based
[25] = tested on: Candida albicans; assay: Antifungal activity against Candida albicans ATCC 14053 at 160 ug/ml; format: functional, organism-based
[26] = tested on: Aspergillus fumigatus; assay: Antifungal activity against Aspergillus fumigatus ATCC 204305 at 160 ug/ml; format: functional, organism-based
[27] = tested on: Candida parapsilosis; assay: Antifungal activity against Candida parapsilosis ATCC 22019 at 160 ug/ml; format: functional, organism-based
[28] = tested on: Candida albicans; assay: Antifungal activity against Candida albicans ATCC 60193 at 160 ug/ml; format: functional, organism-based
[29] = tested on: Candida albicans; assay: Antifungal activity against Candida albicans ATCC 60193; format: functional
[30] = tested on: Aspergillus flavus; assay: Antifungal activity against Aspergillus flavus ATCC 204304 at 160 ug/ml; format: functional, organism-based
[31] = tested on: Nakaseomyces glabratus; assay: Antifungal activity against intrinsically fluconazole-resistant Candida glabrata ATCC 90030; format: functional
[32] = tested on: Candida albicans; assay: Antifungal activity against fluconazole-resistant Candida albicans isolate 1 isolated from AIDS patient at 160 ug/ml; format: functional, organism-based
[33] = tested on: Candida parapsilosis; assay: Antifungal activity against Candida parapsilosis ATCC 22019; format: functional; conditions: Lodderomyces parapsilosis
[34] = tested on: Candida tropicalis; assay: Antifungal activity against Candida tropicalis ATCC 750 at 160 ug/ml; format: functional, organism-based
[35] = tested on: Candida albicans; assay: Antifungal activity against fluconazole-resistant Candida albicans isolate 17 isolated from AIDS patient at 160 ug/ml; format: functional, organism-based
[36] = tested on: Candida albicans; assay: Antifungal activity against Candida albicans ATCC 32354 at 160 ug/ml; format: functional, organism-based
[37] = tested on: Aspergillus fumigatus; assay: Antifungal activity against Aspergillus fumigatus ATCC 90906 at 160 ug/ml; format: functional, organism-based
[38] = tested on: Aspergillus fumigatus; assay: Antifungal activity against Aspergillus fumigatus ATCC 13073 at 160 ug/ml; format: functional, organism-based
[39] = tested on: Candida albicans; assay: Antifungal activity against amphotericin-B-resistant Candida albicans ATCC 200955 at 160 ug/ml; format: functional, organism-based

CCCCCCCCCCCCC1(O)C=CC2=[N+](C)CCCN21.[I-] (centres undefined)
MFC [1]: 0.63 µg/mL
MIC [1]: 0.63 µg/mL
MFC [2]: 10 µg/mL
MIC [2]: 7.5 µg/mL
MFC [3]: 10 µg/mL
MIC [3]: 5 µg/mL
selectivity ratio [4]: 29
IC50 [5]: 18.3 µg/mL

C[C@@H]1[C@H](O)[C@@H](C)/C=C/C=C/C=C/C=C/C=C/C=C/C=C/[C@H](O[C@@H]2O[C@H](C)[C@@H](O)[C@H](N)[C@@H]2O)C[C@@H]2O[C@](O)(C[C@@H](O)C[C@@H](O)[C@H](O)CC[C@@H](O)C[C@@H](O)CC(=O)O[C@H]1C)C[C@H](O)[C@H]2C(=O)O [AMPHOTERICIN B]
MFC [6]: 10 µg/mL (≈ 10.8 µM)
MIC [6]: 1.5 µg/mL (≈ 1.62 µM)
MIC [7]: 0.94 µg/mL (≈ 1.02 µM)
MFC [8]: 0.57 µg/mL (≈ 0.617 µM)
MIC [8]: 0.57 µg/mL (≈ 0.617 µM)
MFC [9]: 0.31 µg/mL (≈ 0.335 µM)
MIC [9]: 0.16 µg/mL (≈ 0.173 µM)
MFC [10]: 5 µg/mL (≈ 5.41 µM)
MIC [11]: 1.88 µg/mL (≈ 2.03 µM)
Activity [12]: inactive
IC50 [5]: 4.7 µg/mL (≈ 5.09 µM)

CCCCCCCCCCCCCCC1(O)C=CC2=[N+](C)CCCN21.[I-] (centres undefined)
MFC [1]: 0.31 µg/mL
MIC [1]: 0.31 µg/mL
MIC [13]: 1.88 µg/mL
MFC [7]: 2.5 µg/mL
MIC [2]: 1.88 µg/mL
MFC [8]: 0.63 µg/mL
MIC [8]: 0.63 µg/mL
MFC [9]: 0.31 µg/mL
MIC [9]: 0.23 µg/mL
MFC [3]: 5 µg/mL
MIC [3]: 1.88 µg/mL
MIC [14]: 1.25 µg/mL
MFC [15]: 10 µg/mL
MFC [16]: 10 µg/mL
selectivity ratio [4]: 53
IC50 [5]: 16.5 µg/mL

CCCCCCCCCCCCCCCCC1(O)C=CC2=[N+](C)CCCN21.[I-] (centres undefined)
MFC [1]: 1.25 µg/mL
MIC [1]: 1.25 µg/mL
MFC [2]: 2.5 µg/mL
MIC [2]: 2.5 µg/mL
MFC [3]: 5 µg/mL
MIC [3]: 5 µg/mL
selectivity ratio [4]: 13
IC50 [5]: 16 µg/mL

CCCCCCC1(O)C=CC2=[N+](C)CCCN21.[I-] (centres undefined)
Activity [17]: inactive
Activity [18]: inactive
Activity [19]: inactive
IC50 [5]: > 25 µg/mL

CCCCCCCCCCC1(O)C=CC2=[N+](C)CCCN21.[I-] (centres undefined)
MFC [1]: 10 µg/mL
MIC [1]: 10 µg/mL
MIC [2]: 20 µg/mL
Activity [18]: inactive
Activity [19]: inactive
selectivity ratio [4]: 2
IC50 [5]: 21.3 µg/mL

CCCCCCCCCCCCCCCCCCC1(O)C=CC2=[N+](C)CCCN21.[I-] (centres undefined)
MFC [1]: 1.97 µg/mL
MIC [1]: 1.61 µg/mL
MFC [2]: 2.5 µg/mL
MIC [2]: 2.5 µg/mL
MIC [3]: 10 µg/mL
Activity [18]: inactive
selectivity ratio [4]: 6
IC50 [5]: 12.3 µg/mL

OC(Cn1cncn1)(Cn1cncn1)c1ccc(F)cc1F [FLUCONAZOLE]
Activity [20]: inactive
MIC [21]: 13.1 µg/mL (≈ 42.8 µM)
Activity [22]: inactive
MFC [23]: 80 µg/mL (≈ 261 µM)
MIC [23]: 45 µg/mL (≈ 147 µM)
MFC [1]: 25 µg/mL (≈ 81.6 µM)
MIC [1]: 9.38 µg/mL (≈ 30.6 µM)
MIC [13]: 0.25 µg/mL (≈ 0.816 µM)
Activity [24]: inactive
Activity [25]: inactive
MIC [2]: 0.51 µg/mL (≈ 1.67 µM)
MFC [8]: 50 µg/mL (≈ 163 µM)
MIC [8]: 50 µg/mL (≈ 163 µM)
Activity [26]: inactive
Activity [27]: inactive
Activity [28]: inactive
MIC [29]: 0.2 µg/mL (≈ 0.653 µM)
MFC [9]: 12.5 µg/mL (≈ 40.8 µM)
MIC [9]: 3.91 µg/mL (≈ 12.8 µM)
Activity [30]: inactive
MIC [31]: 45 µg/mL (≈ 147 µM)
Activity [32]: inactive
MIC [33]: 2.8 µg/mL (≈ 9.14 µM)
MIC [14]: 10.4 µg/mL (≈ 33.9 µM)
MIC [11]: 0.35 µg/mL (≈ 1.14 µM)
Activity [34]: inactive
Activity [35]: inactive
MIC [16]: 0.94 µg/mL (≈ 3.07 µM)
Activity [36]: inactive
Activity [37]: inactive
Activity [38]: inactive
Activity [39]: inactive
